In ChEMBL document CHEMBL4477210, “Gramine Derivatives Targeting Ca(2+) Channels and Ser/Thr Phosphatases: A New Dual Strategy for the Treatment of Neurodegenerative Diseases” (J Med Chem, 2016):
The source made the active and inactive calls. The calls are words filed in the database; no cut-off is given here.

Test system: Cortical neurone
Experiment: Neuroprotective activity in rat cortical motor neurons assessed as reversal of veratridine-induced cytotoxicity at 0.1 uM incubated for 24 hrs followed by coincubation with veratridine for 24 hrs by MTT assay
Format: functional

Q: With `Brc1ccc2c(c1)c(CN1CCCCC1)cn2CCCCN1CCCCC1` as the molecule, how does the Activity read?
A: 0%

Test system: Voltage-gated calcium channel
Experiment: Inhibition of VGCC in human SHSY-5Y cells assessed as reduction of K+-evoked cytosolic ca2+ at 1 uM incubated for 10 mins prior to KCl addition by Fluo-4-AM probe-based fluorescence analysis
Format: cell-based
Summary of the method: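 SH-SY5Y cells at confluence (48 h after seeding) loaded with 10 μM Fluo-4/AM plus 0.2% pluronic in Krebs–HEPES (pH 7.4) for 45 min at 37 °C, then washed. Compound at 1 μM for 10 min, then KCl 70 mM. Ex 485/em 520 nm; signal normalized to Fmax (Triton X-100) minus Fmin (MnCl2). At least six experiments versus K+ response without compound.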

Q: With `Cc1ccc2c(c1)c(CN1CCCCC1)cn2Cc1ccccc1` as the molecule, how does the “inhibition (INH)” value read?
A: 22%

Q: With `Cc1ccc2c(c1)c(CN1CCCCC1)cn2CCCCCl` as the molecule, how does the “inhibition (INH)” value read?
A: 35%

Q: With `c1ccc2c(CN3CCCCC3)c[nH]c2c1` as the molecule, how does the “inhibition (INH)” value read?
A: 30%

Q: With `Cc1ccc2c(c1)c(CN(C)C)cn2CCCCN1CCCCC1` as the molecule, how does the “inhibition (INH)” value read?
A: 16%

Q: With `C#CCn1cc(CN(C)C)c2cc(Br)ccc21` as the molecule, how does the “inhibition (INH)” value read?
A: 10%

Q: With `Brc1ccc2c(c1)c(CN1CCCCC1)cn2CCCCN1CCCCC1` as the molecule, how does the “inhibition (INH)” value read?
A: 19%

Q: Which “inhibition (INH)” value does the source give for `Cc1ccc2c(c1)c(CN(C)C)cn2Cc1ccccc1` here?
A: 18%

Q: For `C#CCn1cc(CN2CCCCC2)c2cc(Br)ccc21`, which “inhibition (INH)” value is on record?
A: 42%

Q: Which “inhibition (INH)” value does the source give for `Cc1ccc2[nH]cc(CN(C)C)c2c1` here?
A: 10%

Q: With `CCOC(=O)CCCn1cc(CN2CCCCC2)c2cc(Br)ccc21` as the molecule, how does the “inhibition (INH)” value read?
A: 16%

Q: With `Cc1ccc2[nH]cc(CN3CCCCC3)c2c1` as the molecule, how does the “inhibition (INH)” value read?
A: 16%

Q: Which “inhibition (INH)” value does the source give for `C#CCn1cc(CN2CCCCC2)c2cc(C)ccc21` here?
A: 25%

Q: With `CN(C)Cc1c[nH]c2ccc(Br)cc12` [BROMOGRAMINE] as the molecule, how does the “inhibition (INH)” value read?
A: 3%

Q: Which “inhibition (INH)” value does the source give for `ClCCCCn1cc(CN2CCCCC2)c2cc(Br)ccc21` here?
A: 57%

Organism: Homo sapiens
Experiment: (§1) Suppression of okadaic acid-induced inhibition of PP1/PP2A in human SHSY-5Y cells at 0.1 uM using pNPP as substrate assessed as remaining total phosphatase activity incubated for 30 mins by colorimetric assay (reference value: 68 +/- 2%)
Format: cell-based
Summary of the method: (§2)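 SH-SY5Y cells treated with compound at 0.1 μM plus okadaic acid 15 nM (24 h preincubation, then coincubation). Medium removed; assay buffer with pNPP (10 mM) added, 30 min at 37 °C in the dark, absorbance at 405 nm. For Ser/Thr activity, 1 mM orthovanadate added to the buffer. Expressed as % of untreated cells; at least four experiments.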

Q: Which Activity does the source give for `Cc1ccc2c(c1)c(CN1CCCCC1)cn2Cc1ccccc1` here?
A: 77%

Q: For `Cc1ccc2c(c1)c(CN1CCCCC1)cn2CCCCCl`, which Activity is on record?
A: 71%

Q: Which Activity does the source give for `c1ccc2c(CN3CCCCC3)c[nH]c2c1` here?
A: 76%

Q: For `Cc1ccc2c(c1)c(CN(C)C)cn2CCCCN1CCCCC1`, which Activity is on record?
A: 74%

Q: With `C#CCn1cc(CN(C)C)c2cc(Br)ccc21` as the molecule, how does the Activity read?
A: 70%

Q: With `Brc1ccc2c(c1)c(CN1CCCCC1)cn2CCCCN1CCCCC1` as the molecule, how does the Activity read?
A: 73%

Q: With `Cc1ccc2c(c1)c(CN(C)C)cn2Cc1ccccc1` as the molecule, how does the Activity read?
A: 73%

Q: For `C#CCn1cc(CN2CCCCC2)c2cc(Br)ccc21`, which Activity is on record?
A: 77%

Q: For `Cc1ccc2[nH]cc(CN(C)C)c2c1`, which Activity is on record?
A: 79%

Q: With `CCOC(=O)CCCn1cc(CN2CCCCC2)c2cc(Br)ccc21` as the molecule, how does the Activity read?
A: 73%

Q: Which Activity does the source give for `Cc1ccc2[nH]cc(CN3CCCCC3)c2c1` here?
A: 71%

Q: For `C#CCn1cc(CN2CCCCC2)c2cc(C)ccc21`, which Activity is on record?
A: 71%

Q: For `CN(C)Cc1c[nH]c2ccc(Br)cc12` [BROMOGRAMINE], which Activity is on record?
A: 80%

Q: For `ClCCCCn1cc(CN2CCCCC2)c2cc(Br)ccc21`, which Activity is on record?
A: 68%

Organism: Bos taurus
Experiment: Inhibition of VGCC in bovine chromaffin cells assessed as reduction in depolarization-evoked Ca2+ current at 1 uM at -80 mV holding potential using 50 millisec depolarization pulses every 20 secs in presence of […] N and P/Q type VGCC blocker omega-conotoxin MV2C by patch clamp method
Format: cell-based

Q: For `Cc1ccc2c(c1)c(CN1CCCCC1)cn2Cc1ccccc1`, which inhibition is on record?
A: Active

Organism: Bos taurus
Experiment: Inhibition of VGCC in bovine chromaffin cells assessed as potentiation of compound-induced of reduction in depolarization-evoked Ca2+ current at 1 uM at -80 mV holding potential using 50 millisec depolarization pulses every 20 secs in presence of L-type VGCC blocker nifedipine by patch clamp method
Format: cell-based

Q: Which inhibition does the source give for `Cc1ccc2c(c1)c(CN1CCCCC1)cn2Cc1ccccc1` here?
A: Active

Test system: SH-SY5Y
Experiment: Neuroprotective activity in human SH-SY5Y cells assessed as reversal of okadaic acid-induced cytotoxicity at 0.1 uM preincubated for 24 hrs followed by […] by MTT assay
Format: functional

Q: With `Cc1ccc2c(c1)c(CN1CCCCC1)cn2Cc1ccccc1` as the molecule, how does the Activity read?
A: 56%

Q: With `Cc1ccc2c(c1)c(CN1CCCCC1)cn2CCCCCl` as the molecule, how does the Activity read?
A: 56%

Q: Which Activity does the source give for `c1ccc2c(CN3CCCCC3)c[nH]c2c1` here?
A: 47%

Q: With `Cc1ccc2c(c1)c(CN(C)C)cn2CCCCN1CCCCC1` as the molecule, how does the Activity read?
A: 37%

Q: Which Activity does the source give for `C#CCn1cc(CN(C)C)c2cc(Br)ccc21` here?
A: 12%

Q: With `Brc1ccc2c(c1)c(CN1CCCCC1)cn2CCCCN1CCCCC1` as the molecule, how does the Activity read?
A: 61%

Q: Which Activity does the source give for `Cc1ccc2c(c1)c(CN(C)C)cn2Cc1ccccc1` here?
A: 44%

Q: Which Activity does the source give for `C#CCn1cc(CN2CCCCC2)c2cc(Br)ccc21` here?
A: 47%

Q: With `Cc1ccc2[nH]cc(CN(C)C)c2c1` as the molecule, how does the Activity read?
A: 59%

Q: Which Activity does the source give for `CCOC(=O)CCCn1cc(CN2CCCCC2)c2cc(Br)ccc21` here?
A: 43%

Q: For `Cc1ccc2[nH]cc(CN3CCCCC3)c2c1`, which Activity is on record?
A: 38%

Q: With `C#CCn1cc(CN2CCCCC2)c2cc(C)ccc21` as the molecule, how does the Activity read?
A: 42%

Q: Which Activity does the source give for `CN(C)Cc1c[nH]c2ccc(Br)cc12` [BROMOGRAMINE] here?
A: 47%

Q: Which Activity does the source give for `ClCCCCn1cc(CN2CCCCC2)c2cc(Br)ccc21` here?
A: 48%

Test system: SH-SY5Y
Experiment: Cytotoxicity against human SH-SY5Y cells assessed as reduction of cell viability at <10 uM incubated for 48 hrs by MTT assay
Format: cell-based
Summary of the method: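 SH-SY5Y cells exposed to compounds for 48 h; viability read by MTT reduction (final 0.3 mg/mL, 2 h at 37 °C in the dark), formazan dissolved in DMSO, absorbance at 540 nm, expressed as % of untreated cells.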

Q: With `Cc1ccc2c(c1)c(CN1CCCCC1)cn2Cc1ccccc1` as the molecule, how does the Activity read?
A: Non-Toxic

Q: Which Activity does the source give for `Cc1ccc2c(c1)c(CN1CCCCC1)cn2CCCCCl` here?
A: Non-Toxic

Q: For `c1ccc2c(CN3CCCCC3)c[nH]c2c1`, which Activity is on record?
A: Non-Toxic

Q: Which Activity does the source give for `Cc1ccc2c(c1)c(CN(C)C)cn2CCCCN1CCCCC1` here?
A: Non-Toxic

Q: Which Activity does the source give for `C#CCn1cc(CN(C)C)c2cc(Br)ccc21` here?
A: Non-Toxic

Q: Which Activity does the source give for `Brc1ccc2c(c1)c(CN1CCCCC1)cn2CCCCN1CCCCC1` here?
A: Non-Toxic

Q: Which Activity does the source give for `Cc1ccc2c(c1)c(CN(C)C)cn2Cc1ccccc1` here?
A: Non-Toxic

Q: With `C#CCn1cc(CN2CCCCC2)c2cc(Br)ccc21` as the molecule, how does the Activity read?
A: Non-Toxic

Q: With `Cc1ccc2[nH]cc(CN(C)C)c2c1` as the molecule, how does the Activity read?
A: Non-Toxic

Q: With `CCOC(=O)CCCn1cc(CN2CCCCC2)c2cc(Br)ccc21` as the molecule, how does the Activity read?
A: Non-Toxic

Q: With `Cc1ccc2[nH]cc(CN3CCCCC3)c2c1` as the molecule, how does the Activity read?
A: Non-Toxic

Q: Which Activity does the source give for `C#CCn1cc(CN2CCCCC2)c2cc(C)ccc21` here?
A: Non-Toxic

Q: With `CN(C)Cc1c[nH]c2ccc(Br)cc12` [BROMOGRAMINE] as the molecule, how does the Activity read?
A: Non-Toxic

Q: For `ClCCCCn1cc(CN2CCCCC2)c2cc(Br)ccc21`, which Activity is on record?
A: Non-Toxic

Organism: Bos taurus
Experiment: Inhibition of VGCC in bovine chromaffin cells assessed as reduction in depolarization-evoked Ca2+ current at 1 uM at -80 mV holding potential using 50 millisec depolarization pulses every 20 secs by patch clamp method
Format: cell-based

Q: With `Cc1ccc2c(c1)c(CN1CCCCC1)cn2Cc1ccccc1` as the molecule, how does the inhibition read?
A: 40%

Organism: Homo sapiens
Experiment: as §1, with “Ser/Thr” for “total”, “mins in presence of tyrosine phosphatase inhibitor sodium orthovanadate” for “mins”, “61” for “68”, “3%)” for “2%)”
Format: cell-based
Summary of the method: as §2

Q: Which Activity does the source give for `Cc1ccc2c(c1)c(CN1CCCCC1)cn2Cc1ccccc1` here?
A: 78%

Q: Which Activity does the source give for `Cc1ccc2c(c1)c(CN1CCCCC1)cn2CCCCCl` here?
A: 62%

Q: With `c1ccc2c(CN3CCCCC3)c[nH]c2c1` as the molecule, how does the Activity read?
A: 79%

Q: For `Cc1ccc2c(c1)c(CN(C)C)cn2CCCCN1CCCCC1`, which Activity is on record?
A: 68%

Q: For `C#CCn1cc(CN(C)C)c2cc(Br)ccc21`, which Activity is on record?
A: 64%

Q: For `Brc1ccc2c(c1)c(CN1CCCCC1)cn2CCCCN1CCCCC1`, which Activity is on record?
A: 70%

Q: Which Activity does the source give for `Cc1ccc2c(c1)c(CN(C)C)cn2Cc1ccccc1` here?
A: 66%

Q: Which Activity does the source give for `C#CCn1cc(CN2CCCCC2)c2cc(Br)ccc21` here?
A: 72%

Q: With `Cc1ccc2[nH]cc(CN(C)C)c2c1` as the molecule, how does the Activity read?
A: 77%

Q: Which Activity does the source give for `CCOC(=O)CCCn1cc(CN2CCCCC2)c2cc(Br)ccc21` here?
A: 71%

Q: For `Cc1ccc2[nH]cc(CN3CCCCC3)c2c1`, which Activity is on record?
A: 69%

Q: With `C#CCn1cc(CN2CCCCC2)c2cc(C)ccc21` as the molecule, how does the Activity read?
A: 66%

Q: With `CN(C)Cc1c[nH]c2ccc(Br)cc12` [BROMOGRAMINE] as the molecule, how does the Activity read?
A: 76%

Q: With `ClCCCCn1cc(CN2CCCCC2)c2cc(Br)ccc21` as the molecule, how does the Activity read?
A: 62%

Test system: Cortical neurone
Experiment: Cytotoxicity against rat cortical motor neurons assessed as reduction of cell viability at 1 uM incubated for 48 hrs by MTT assay
Format: cell-based
Summary of the method: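 Rat cortical motor neurons in neurobasal medium with 2% B-27 on poly-D-lysine, grown 8−10 days to a dense network, then exposed to compound for 48 h. Viability read by MTT (0.3 mg/mL final, 30 min, 37 °C, dark), formazan dissolved in DMSO, absorbance 540 nm, expressed as % of untreated cells.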

Q: For `c1ccc2c(CN3CCCCC3)c[nH]c2c1`, which Activity is on record?
A: Toxic

Q: With `Brc1ccc2c(c1)c(CN1CCCCC1)cn2CCCCN1CCCCC1` as the molecule, how does the Activity read?
A: Toxic

Test system: not listed separately
Experiment: (§3) Neuroprotective activity in Sprague-Dawley rat hippocampal cells assessed as reversal of glutamate-induced cytotoxicity at 10 uM incubated for 4 hrs by MTT assay
Format: functional, Hippocampal neurone
Summary of the method: (§4)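 Hippocampal slices from 2-month-old Sprague–Dawley rats stabilized 45 min at 34 °C, then coincubated 4 h with compound and glutamate 1 mM. Viability by MTT (0.3 mg/mL, 30 min), absorbance at 540 nm. Reported as % protection relative to glutamate-only slices; at least four tissue batches in quadruplicate.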

Q: For `CN(C)Cc1c[nH]c2ccc(Br)cc12` [BROMOGRAMINE], which Activity is on record?
A: 40%

Test system: Hippocampal neurone
Experiment: as §3
Format: functional
Summary of the method: as §4

Q: With `Cc1ccc2c(c1)c(CN1CCCCC1)cn2CCCCCl` as the molecule, how does the Activity read?
A: Active
